Measurements from ChEMBL document CHEMBL1140653, “Cytostatic activity of novel 4'-aminochalcone-based imides” (Bioorg Med Chem Lett, 2007).

Columns and labels:
Mus musculus [1] = test: Neurotoxicity in mouse at 300 mg/kg, ip after 4 hrs by rotating rod method; type: toxicity, organism-based; set-up: dose 300 mg/kg, route intraperitoneal; settings: in vivo
Procedure, shortened: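 Intraperitoneal dosing in mice at 30, 100 and 300 mg/kg. Neurological deficit was scored by the rotating rod procedure at 0.5 and 4 h, with observation for other pathological signs. Results were recorded as animals showing neurotoxicity over total animals at each dose.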

CCRF-CEM = test: Cytotoxicity against human CEM cells; type: functional, cell-based
[2] = Cytotoxicity against human Molt4/C8 cells; type: functional, cell-based; settings: MOLT-4
L1210 = test: Cytotoxicity against mouse L1210 cells; type: functional, cell-based
Mus musculus [3] = test: Mortality in mouse at 300 mg/kg, ip after 4 hrs; type: ADME, organism-based; set-up: dose 300 mg/kg, route intraperitoneal; settings: in vivo
Procedure, shortened: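 Mice dosed intraperitoneally at 30, 100 and 300 mg/kg; animals observed for death at 0.5 and 4 h after injection as part of a short-term toxicity screen.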

COc1ccc(/C=C/C(=O)c2ccc(N3C(=O)C=CC3=O)cc2)cc1
Activity (Mus musculus [1]): Non-toxic
IC50 (CCRF-CEM): 8.4 µM
IC50 [2]: 7.9 µM
IC50 (L1210): 9.8 µM

O=C(/C=C/c1ccc(Cl)c(Cl)c1)c1ccc(N2C(=O)C=CC2=O)cc1
IC50 (CCRF-CEM): 7.7 µM
IC50 [2]: 8.8 µM
IC50 (L1210): 6.5 µM

Cc1ccc(/C=C/C(=O)c2ccc(N3C(=O)C=CC3=O)cc2)cc1
IC50 (CCRF-CEM): 4.1 µM
IC50 [2]: 2.4 µM
IC50 (L1210): 1.5 µM

O=C(/C=C/c1ccc2c(c1)OCO2)c1ccc(N2C(=O)C=CC2=O)cc1
IC50 (CCRF-CEM): 258 µM
IC50 [2]: 214 µM
IC50 (L1210): 160 µM

O=C(O)c1ccc(/C=C/C(=O)c2ccc(N3C(=O)C=CC3=O)cc2)cc1
Activity (Mus musculus [1]): Toxic
Activity (Mus musculus [3]): Toxic
IC50 (CCRF-CEM): 133 µM
IC50 [2]: 178 µM
IC50 (L1210): 135 µM

COc1ccc(/C=C/C(=O)c2ccc(N3C(=O)C=CC3=O)cc2)cc1OC
IC50 (CCRF-CEM): 220 µM
IC50 [2]: 202 µM
IC50 (L1210): 157 µM

O=C(/C=C/c1ccc(Cl)cc1)c1ccc(N2C(=O)C=CC2=O)cc1
IC50 (CCRF-CEM): 7.5 µM
IC50 [2]: 7.5 µM
IC50 (L1210): 7.3 µM

O=C(/C=C/c1ccc([N+](=O)[O-])cc1)c1ccc(N2C(=O)C=CC2=O)cc1
IC50 (CCRF-CEM): > 500 µM
IC50 [2]: > 500 µM
IC50 (L1210): > 500 µM

O=C(/C=C/c1ccccc1)c1ccc(N2C(=O)C=CC2=O)cc1
IC50 (CCRF-CEM): 9.8 µM
IC50 [2]: 9.5 µM
IC50 (L1210): 8.6 µM
